{"data": "Measured values pooled from the literature", "target": "Mitogen-activated protein kinase kinase kinase kinase 4 (MAP4K4, Homo sapiens, UniProt O95819)"}
{"Structure (SMILES)": "F[C@@H]1CCN(c2nccc(-c3cnn4ncccc34)n2)C1", "assay": "binding", "conditions": "1 µM", "remaining binding": "76%"}
{"Structure (SMILES)": "CCCOc1ccc([C@H]2[C@H](C(=O)O)[C@@H](c3ccc4c(c3)OCO4)CN2CC(=O)Nc2c(CC)cccc2CC)cc1", "assay": "cell-free assay, competition with immobilised ligand", "conditions": "1 µM", "remaining binding": "90%"}
{"Structure (SMILES)": "c1cnn2ncc(-c3ccnc(N4CCC45COC5)n3)c2c1", "assay": "binding", "conditions": "1 µM", "remaining binding": "77%"}
{"Structure (SMILES)": "CC(=O)N1CCC(c2ccc(C(=O)NC(=N)N)cc2C(F)(F)F)CC1", "assay": "cell-free assay, competition with immobilised ligand", "conditions": "1 µM", "remaining binding": "100%"}
{"Structure (SMILES)": "FC(F)(F)Oc1cccc(-c2cnc3ccc(-c4ccncc4)nn23)c1", "assay": "cell-free assay, competition with immobilised ligand", "conditions": "5 µM", "remaining binding": "49%"}
{"Structure (SMILES)": "CNC(=O)[C@@H]1CC[C@@H](n2c(-c3ccc4cnccc4c3)nc3ccc(C(=O)NCc4cccc(C(N)=O)c4)cc32)C1", "assay": "binding, competition with immobilised ligand", "conditions": "1 µM", "remaining binding": "100%"}
{"Structure (SMILES)": "CN(CCCC(F)(F)F)c1nccc(-c2cnn3ncccc23)n1", "assay": "binding", "conditions": "1 µM", "remaining binding": "100%"}
{"Structure (SMILES)": "O=C(NS(=O)(=O)c1ccc(NCC2CCOCC2)c([N+](=O)[O-])c1)c1ccc(N2CCN(Cc3ccc(C(F)(F)F)cc3-c3ccc(Cl)cc3)CC2)cc1Oc1cnc2[nH]ccc2c1", "assay": "cell-free assay, competition with immobilised ligand", "conditions": "1 µM", "remaining binding": "95%"}
{"Structure (SMILES)": "COc1ncc2cc3ccccc3nc2c1C#N", "assay": "cell-free assay, competition with immobilised ligand", "conditions": "5 µM", "remaining binding": "91%"}
{"Structure (SMILES)": "CCN1CCN(Cc2ccc(C(=O)Nc3ccc(C)c(Oc4ccc5c(c4)CC(=O)N5)c3)cc2C(F)(F)F)CC1", "assay": "binding, competition with immobilised ligand", "conditions": "1 µM", "remaining binding": "88%"}
{"Structure (SMILES)": "O=C(NCCCN1CCOCC1)c1ccc(Nc2ncc(Cl)c(-c3ccc(Cl)s3)n2)cc1", "assay": "binding, competition with immobilised ligand", "conditions": "1 µM", "remaining binding": "67%"}
{"Structure (SMILES)": "N[C@@H]1CCN(c2nccc(-c3cnn4ncccc34)n2)C1", "assay": "binding", "conditions": "1 µM", "remaining binding": "100%"}
{"Structure (SMILES)": "Cc1cnc(Nc2ccc(C(=O)N3CCC(N4CCCC4)CC3)cc2)nc1-c1cc2ccccc2s1", "assay": "binding, competition with immobilised ligand", "conditions": "1 µM", "remaining binding": "67%"}
{"Structure (SMILES)": "Cc1c(C(=O)O)cc(-c2ccc(C3CCNCC3)cc2)c2ccc(-c3ccc(C(F)(F)F)cc3)cc12", "assay": "binding, competition with immobilised ligand", "conditions": "1 µM", "remaining binding": "76%"}
{"Structure (SMILES)": "CN(C)c1nccc(-c2cnn3ncccc23)n1", "assay": "binding", "conditions": "1 µM", "remaining binding": "87%"}
{"Structure (SMILES)": "O=C(c1ccc(Nc2ncc(Cl)c(-c3cc4ccccc4s3)n2)cc1)N1CCC(N2CCCC2)CC1", "assay": "binding, competition with immobilised ligand", "conditions": "1 µM", "remaining binding": "34%"}
{"Structure (SMILES)": "O=C(NCC1CCOCC1)c1n[nH]cc1NC(=O)c1c(F)cccc1F", "assay": "binding, competition with immobilised ligand", "conditions": "1 µM", "remaining binding": "91%"}
{"Structure (SMILES)": "FC(F)(F)c1ccc2c(c1)nc(-c1cccnc1)n2C1CC1", "assay": "cell-free assay, competition with immobilised ligand", "conditions": "1 µM", "remaining binding": "100%"}
{"Structure (SMILES)": "C[C@H]1CCN(c2nccc(-c3cnn4ncccc34)n2)C1", "assay": "binding", "conditions": "1 µM", "remaining binding": "98%"}
{"Structure (SMILES)": "CS(=O)(=O)NCC[C@H](NC(=O)c1cncc2c1cnn2-c1ccc(F)cc1)c1ccnc(S(C)(=O)=O)c1", "assay": "cell-free assay, competition with immobilised ligand", "conditions": "1 µM", "remaining binding": "86%"}
{"Structure (SMILES)": "COc1cnc(Nc2cccc(S(N)(=O)=O)c2)nc1N1CCN(c2ccccc2)C(=O)C1", "assay": "binding, competition with immobilised ligand", "conditions": "1 µM", "remaining binding": "100%"}
